Test [1] concerns the target T1, Urease subunit alpha/Urease subunit beta (Helicobacter pylori (strain ATCC 700392 / 26695) (Campylobacterpylori), UniProt P69996). The test can be described thus: Inhibition of Helicobacter pylori ATCC 43504 urease assessed as reduction in ammonia production using urea as substrate preincubated for 1.5 hrs under cell free condition by indophenol method. Type of test: protein-complex assay, Helicobacter pylori NCTC 11637 = CCUG 17874 = ATCC 43504. Put shortly:
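Crude urease from H. pylori ATCC 43504 grown 24 h at 37 °C, micro-aerobic, in Brucella broth with 10% sheep blood. Cells were PBS-washed, frozen at −80 °C, sonicated with protease inhibitors, centrifuged, desalted on G-25 and kept in 50% glycerol at 4 °C. Enzyme (10U) was preincubated with compound 1.5 h at room temperature. Ammonia was read by the indophenol method.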

Test [2] deals with T1, Urease subunit alpha/Urease subunit beta. The test can be described thus: Mixed-type inhibition of Helicobacter pylori ATCC 43504 urease assessed as enzyme-substrate-inhibitor complex using urea as substrate preincubated for 1.5 hrs. The class given is protein-complex assay, Helicobacter pylori NCTC 11637 = CCUG 17874 = ATCC 43504. Put shortly: (§1)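 Ammonia production rate measured by the indophenol method over a urea concentration gradient at each fixed inhibitor concentration. Inhibition type was assigned by nonlinear fitting to the general kinetic equation. Ki and Ki' were taken as the X-axis intercepts of linear fits of the fitted parameters against inhibitor concentration.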

Test [3] addresses T2, Urease subunit alpha/Urease subunit beta (Helicobacter pylori (strain ATCC 700392 / 26695) (Campylobacterpylori)) (UniProt P69996+P14916). Kind of test: (§2) Inhibition of urease in Helicobacter pylori ATCC 43504 assessed as reduction in ammonia production using urea as substrate preincubated for 1.5 hrs by indophenol method. The class given is protein-complex assay. The following applies: Helicobacter pylori NCTC 11637 = CCUG 17874 = ATCC 43504. Put shortly:
(§3)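 Crude urease from sonicated H. pylori cells (grown 24 h, 37 °C, microaerobic, Brucella broth + 10% sheep blood), PBS-washed, frozen at –80 °C, desalted on Sephadex G-25, stored in 50% glycerol at 4 °C; 10U enzyme preincubated with compound 1.5 h at room temperature; ammonia measured by Weatherburn indophenol method.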

Test [4] concerns the target T1, Urease subunit alpha/Urease subunit beta. The description is as §2. Type of test: protein-complex assay, Helicobacter pylori NCTC 11637 = CCUG 17874 = ATCC 43504. The method in brief:
as §3

In test [5] the target is T2, Urease subunit alpha/Urease subunit beta (Helicobacter pylori (strain ATCC 700392 / 26695) (Campylobacterpylori)). The test can be described thus: Ratio of IC50 for inhibition of urease in Helicobacter pylori ATCC 43504 intact cells to IC50 for inhibition of Helicobacter pylori ATCC 43504 urease under cell free condition. The note with it: Helicobacter pylori NCTC 11637 = CCUG 17874 = ATCC 43504.

For test [6], the target named is T1, Urease subunit alpha/Urease subunit beta. Kind of test: Mixed-type inhibition of Helicobacter pylori ATCC 43504 urease assessed as enzyme-inhibitor complex using urea as substrate preincubated for 1.5 hrs. The class given is protein-complex assay, Helicobacter pylori NCTC 11637 = CCUG 17874 = ATCC 43504. The method in brief:
as §1

Test [7] concerns the target T2, Urease subunit alpha/Urease subunit beta (Helicobacter pylori (strain ATCC 700392 / 26695) (Campylobacterpylori)). The test can be described thus: Potency index, ratio of acetohydroxamic acid IC50 to compound IC50 for inhibition of Helicobacter pylori ATCC 43504 urease. The note with it: Helicobacter pylori NCTC 11637 = CCUG 17874 = ATCC 43504. Type of test: protein-complex assay.

For test [8] the target is unchanged. The test can be described thus: Potency index, ratio of acetohydroxamic acid IC50 to compound IC50 for inhibition of urease in Helicobacter pylori ATCC 43504. The following applies: Helicobacter pylori NCTC 11637 = CCUG 17874 = ATCC 43504. The class given is protein-complex assay.

The structures appear in SMILES notation. pIC50, pKi: −log10 of the molar value.

T2 sequence (P14916 whole entry, looked up): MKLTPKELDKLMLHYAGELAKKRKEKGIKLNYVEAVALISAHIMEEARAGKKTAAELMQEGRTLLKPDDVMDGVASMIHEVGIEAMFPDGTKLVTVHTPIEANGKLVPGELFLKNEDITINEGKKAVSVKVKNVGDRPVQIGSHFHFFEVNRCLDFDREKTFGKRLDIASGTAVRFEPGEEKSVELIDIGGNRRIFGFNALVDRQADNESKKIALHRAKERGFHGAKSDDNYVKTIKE
T2 sequence (P69996 whole entry, looked up): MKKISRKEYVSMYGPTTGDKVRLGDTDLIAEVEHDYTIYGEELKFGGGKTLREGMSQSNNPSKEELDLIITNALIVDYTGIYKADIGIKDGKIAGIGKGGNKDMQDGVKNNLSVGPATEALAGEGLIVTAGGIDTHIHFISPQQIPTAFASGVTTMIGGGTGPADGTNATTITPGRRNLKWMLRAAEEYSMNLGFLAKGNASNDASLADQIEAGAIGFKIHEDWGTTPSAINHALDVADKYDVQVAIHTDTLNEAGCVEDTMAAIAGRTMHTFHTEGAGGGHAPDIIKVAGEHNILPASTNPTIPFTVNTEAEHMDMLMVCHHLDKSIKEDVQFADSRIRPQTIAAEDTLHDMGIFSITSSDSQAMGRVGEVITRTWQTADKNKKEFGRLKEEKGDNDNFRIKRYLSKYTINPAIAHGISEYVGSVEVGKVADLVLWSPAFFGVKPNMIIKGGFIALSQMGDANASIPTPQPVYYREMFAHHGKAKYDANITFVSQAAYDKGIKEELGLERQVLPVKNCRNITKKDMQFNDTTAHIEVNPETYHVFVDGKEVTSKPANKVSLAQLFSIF
T1 sequence (P69996 whole entry): as the sequence (P69996 whole entry, looked up) above
T1 sequence (P14916 whole entry, further chain): as the sequence (P14916 whole entry, looked up) above

On to `O=C(COc1ccccc1Cl)NO`, for which the pIC50 – broadly, −log10 of the IC50, conventionally taken in molar units – in test [1] was 4.11.

As for `Cc1ccccc1OCC(=O)NO`, the pIC50 in test [1] was 3.81.

On to `O=C(COc1cccc(F)c1)NO`, for which the pIC50 in test [1] was 4.57.

As to `O=C(COc1cc(F)cc(F)c1)NO`, the pIC50 in test [1] is 3.69.

For `O=C(CCOc1ccccc1)NO`, the pIC50 in test [1] was 5.38.

Regarding `O=C(CCOc1ccc(Cl)cc1)NO`, the pKi – broadly, −log10 of the Ki, conventionally taken in molar units – in test [2] is 7.27; in test [6], 7.37. The pIC50 in test [1] is 6.36; in test [4] it was 5.09. Besides, the inhibition result in test [3] is “Dose-dependent effect”. The Ratio IC50 in test [5] was 14 to 24.

`O=C(COc1ccc(Cl)cc1)NO`: in test [1], the pIC50 was 5.90.

As for `COc1ccc(OCC(=O)NO)cc1`, the pIC50 in test [1] was 4.31.

Take `O=C(CCOc1ccc(Br)cc1)NO`: the negative-log IC50 (pIC50) in test [1] was 6.07; in test [4] it was 4.79. In addition, in test [3], the inhibition entry was “Dose-dependent effect”. In addition, in test [5], the Ratio IC50 lay within 14 to 24.

On to `O=C(COc1ccc(Cl)c(Cl)c1)NO`, for which the pIC50 in test [1] is 6.28; in test [4], 4.89. For the same compound, in test [3], the inhibition entry was “Dose-dependent effect”. For the same compound, the Ratio IC50 in test [5] was 14 to 24.

On to `Cc1cccc(OCC(=O)NO)c1`, for which, in test [1], the negative-log IC50 (pIC50) was 4.07.

On to `O=C(CCOc1ccc(Cl)c(Cl)c1)NO`, for which the negative-log IC50 (pIC50) in test [1] was 7.21; in test [4], 6.05. In addition, the inhibition result in test [3] was “Dose-dependent effect”. In addition, the Ratio IC50 in test [7] was above 450; in test [8], above 120; in test [5], 14 to 24.

As to `Cc1ccccc1OCCC(=O)NO`, in test [1], the pIC50 is 5.17.

Regarding `O=C(COc1ccc(Br)cc1)NO`, the negative-log IC50 (pIC50) in test [1] is 5.27.

With `O=C(CCOc1cccc(F)c1)NO`, the negative logarithm of the IC50 (pIC50) in test [1] was 5.69.

Take `Cc1ccc(OCC(=O)NO)cc1`: the pIC50 in test [1] was 4.24.

Turning to `O=C(COc1cccc(Cl)c1)NO`, the negative-log IC50 (pIC50) in test [1] was 4.98.

Turning to `COc1ccc(OCCC(=O)NO)cc1`, the negative-log IC50 (pIC50) in test [1] is 5.08.

Turning to `Cc1cc(C)cc(OCCC(=O)NO)c1`, the negative-log IC50 (pIC50) in test [1] was 4.98.

With `O=C(COc1ccc(Cl)cc1Cl)NO`, the pIC50 in test [1] is 6.08; in test [4] it was 4.67. Further, the inhibition entry in test [3] is “Dose-dependent effect”. Moreover, in test [5], the Ratio IC50 was in the range of 14 to 24.

Turning to `Cc1ccc(OCCC(=O)NO)cc1`, the negative logarithm of the IC50 (pIC50) in test [1] was 5.86.

On to `O=C(CCOc1cccc(Cl)c1)NO`, for which the pIC50 in test [1] is 5.91.

`O=C(CCOc1cc(Cl)ccc1Cl)NO`: the negative-log IC50 (pIC50) in test [1] was 4.88.

As to `O=C(COc1ccccc1)NO`, the negative-log IC50 (pIC50) in test [1] is 3.88.

Regarding `O=C(COc1ccc([N+](=O)[O-])cc1)NO`, the pIC50 in test [1] was 4.21.

For `O=C(COc1ccc(F)cc1)NO`, the pIC50 in test [1] is 4.72.

As to `O=C(COc1c(Cl)cccc1Cl)NO`, in test [1], the negative-log IC50 (pIC50) is 3.45.

`O=C(CCOc1ccc(F)cc1)NO`: in test [1], the pIC50 is 5.95.

Turning to `O=C(COc1cc(Cl)cc(Cl)c1)NO`, the negative logarithm of the IC50 (pIC50) in test [1] was 5.49.

With `O=C(COc1ccccc1[N+](=O)[O-])NO`, in test [1], the negative-log IC50 (pIC50) is 3.84.

In the case of `O=C(COc1cc(Cl)ccc1Cl)NO`, in test [1], the negative-log IC50 (pIC50) was 5.04.

Take `Cc1cccc(OCCC(=O)NO)c1`: the negative logarithm of the IC50 (pIC50) in test [1] was 5.47.

In the case of `O=C(COc1cccc([N+](=O)[O-])c1)NO`, in test [1], the pIC50 was 4.02.

With `O=C(COc1cccc(Cl)c1Cl)NO`, in test [1], the pIC50 is 3.75.

With `Cc1cc(C)cc(OCC(=O)NO)c1`, the negative-log IC50 (pIC50) in test [1] is 4.38.

As for `O=C(CCOc1cc(F)cc(F)c1)NO`, in test [1], the pIC50 is 5.29.

Turning to `O=C(COc1ccccc1F)NO`, in test [1], the negative logarithm of the IC50 (pIC50) was 3.92.

The values are drawn from ChEMBL document CHEMBL4229433, “The synthesis and evaluation of phenoxyacylhydroxamic acids as potential agents for Helicobacter pylori infections” (Bioorg Med Chem, 2018).
